Values after ≈ are worked out from the molar mass of the structure shown.
Experiments:
HT-29 [1] = assay: Cytotoxicity in the presence of beta-Glucuronidase (betaG, 5 micro g/ml) towards human colorectal cells (HT-29); format: functional, cell-based
Procedure, shortened: (§1)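 Same 72 h [³H]thymidine-incorporation assay (1-1.5 × 10⁴ cells/well in RPMI/10% bovine serum, 37 °C, 5% CO₂), with β-glucuronidase added at 5 µg/mL alongside the drug concentration series. Controls were medium or 0.5% DMSO. IC50 was interpolated from log dose-response curves, as means of 1-3 experiments in triplicate.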

[2] = Solubility is determined at pH 4.0; format: physicochemical; conditions: buffer
Procedure, shortened: (§2)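 Excess solid was equilibrated 24 h at 25 °C in 100 mM phosphate buffer pH 4.0, or in βG buffer (acetic acid/bis-tris/triethanolamine) pH 7.0. Samples were filtered through 0.22 µm, diluted in mobile phase and quantified by C18 HPLC (45% MeOH/25 mM phosphate pH 2.55, fluorescence ex 397/em 482 nm) against calibration curves. Values are in mg/mL.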

HepG2 [3] = assay: Cytotoxicity expressed as the concentration that inhibited incorporation of [3H]-thymidine into cellular DNA of human hepatocellular cells (HepG2); format: functional, cell-based
Procedure, shortened: (§3)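 Exponentially growing tumour cells, 1-1.5 × 10⁴ cells/well, in RPMI with 10% bovine serum plus penicillin/streptomycin, exposed 72 h (37 °C, 5% CO₂) to a drug concentration series. Drugs were dissolved in DMSO (≤0.5% final) or in medium. [³H]thymidine incorporation into DNA was read after PBS wash and trypsin harvest. IC50 was interpolated from log dose-response curves, as means of 1-3 experiments in triplicate.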

COLO 205 [4] = assay: Cytotoxicity in the presence of beta-Glucuronidase (betaG, 5 micro g/ml) towards human colorectal cells(COLO 205); format: functional, cell-based; procedure, shortened: as §1
[5] = Cytotoxicity expressed as the concentration that inhibited incorporation of [3H]thymidine into cellular DNA of human cervical cells (CaSki); format: functional, cell-based; procedure, shortened: as §3
COLO 205 [6] = assay: Cytotoxicity expressed as the concentration that inhibited incorporation of [3H]thymidine into cellular DNA of human colorectal cells (COLO 205); format: functional, cell-based; procedure, shortened: as §3
[7] = Cytotoxicity in the presence of beta-Glucuronidase (betaG, 5 micro g/ml) towards human cervical cells(CaSki); format: functional, cell-based; procedure, shortened: as §1
HepG2 [8] = assay: Cytotoxicity in the presence of beta-Glucuronidase (betaG, 5 micro g/ml) towards human hepatocellular cells (HepG2); format: functional, cell-based; procedure, shortened: as §1
[9] = Solubility is determined at pH 7.0; format: physicochemical; conditions: buffer; procedure, shortened: as §2
HT-29 [10] = assay: Cytotoxicity expressed as the concentration that inhibited incorporation of [3H]thymidine into cellular DNA of human colorectal cells (HT-29); format: functional, cell-based; procedure, shortened: as §3
NCI-H928 [11] = assay: Cytotoxicity expressed as the concentration that inhibited incorporation of [3H]-thymidine into cellular DNA of human lung carcinoma cells (H928); format: functional, cell-based; procedure, shortened: as §3
HepG2 [12] = assay: Cytotoxicity expressed as the concentration that inhibited incorporation of [3H]thymidine into cellular DNA of human hepatocellular cells (HepG2); format: functional, cell-based; procedure, shortened: as §3
[13] = Percentage of compound converted to 9-aminocamptothecin for hydrolysis by beta-Glucuronidase( incubated at pH 7.0 for 2 hr at 37 degrees Celsius at the concentration 0.1 ug/mL); format: ADME; conditions: buffer, pH 7, 2 h
Procedure, shortened: (§4)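 The reaction was quenched with ice-cold MeOH/5% H₃PO₄ (6/1) and centrifuged. Supernatant was analysed by reversed-phase C18 HPLC with fluorescence detection (ex 397/em 482 nm) to give the % converted to 9-aminocamptothecin.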

[14] = Percentage of compound converted to 9-aminocamptothecin for hydrolysis by beta-Glucuronidase( incubated at pH 7.0 for 2 hr at 37 degrees Celsius at the concentration 0.01 ug/mL); format: ADME; conditions: buffer, pH 7, 2 h; procedure, shortened: as §4
[15] = Percentage of compound converted to 9-aminocamptothecin for hydrolysis by beta-Glucuronidase(incubated at pH 7.0 for 2 hr at 37 degrees Celsius at the concentration 0.5 ug/mL); format: ADME; conditions: buffer, pH 7, 2 h; procedure, shortened: as §4
[16] = Percentage of compound converted to 9-aminocamptothecin for hydrolysis by beta-Glucuronidase( incubated at pH 7.0 for 2 h at 37 degrees Celsius at the concentration 0.05 ug/mL); format: ADME; conditions: buffer, pH 7, 2 h; procedure, shortened: as §4
NCI-H928 [17] = assay: Cytotoxicity in the presence of beta-Glucuronidase (betaG, 5 micro g/ml) towards human lung carcinoma cells (H928); format: functional, cell-based; procedure, shortened: as §1

| SMILES | solubility [2] [µg/mL] | IC50 [5] [nM] | IC50 (COLO 205 [6]; colo 205) [nM] | IC50 (HepG2 [8]) [nM] | solubility [9] | IC50 (HT-29 [10]) [nM] | IC50 (NCI-H928 [11]) [nM] | IC50 (HepG2 [12]) [nM] | IC50 ([5]; Homo sapiens) [nM] | IC50 (COLO 205 [6]; Homo sapiens, COLO 205) [nM] | other results |
| --- | --- | --- | --- | --- | --- | --- | --- | --- | --- | --- | --- |
| CC[C@@]1(O)C(=O)OCc2c1cc1n(c2=O)Cc2cc3c(NC(=O)OCc4ccc(O[C@@H]5O[C@H](C(=O)[O-])[C@@H](O)[C@H](O)[C@H]5O)cc4)cccc3nc2-1.[K+] | 25000 | 510 | 460 | 6.7 |  |  |  |  |  |  | IC50 (HT-29 [1]; Homo sapiens, HT-29): 11 nM; IC50 (HepG2 [3]): 280 nM; IC50 (COLO 205 [4]; Homo sapiens, COLO 205): 8.2 nM; IC50 ([7]; Homo sapiens): 9.1 nM |
| CC[C@@]1(O)C(=O)OCc2c1cc1n(c2=O)Cc2cc3c(N)cccc3nc2-1 [9-AMINOCAMPTOTHECIN] | 6 (≈ 16.5 µM) |  |  |  | 0.06 mg/mL (≈ 165 µM) | 7.4 | 7.9 | 3.5 | 8.5 | 6.6 |  |
| CC[C@@]1(O)C(=O)OCc2c1cc1n(c2=O)Cc2cc3ccccc3nc2-1 [CAMPTOTHECIN] |  |  |  |  |  |  | 7.8 | 6.3 | 8.5 | 5.4 |  |
| CC[C@@]1(O)C(=O)OCc2c1cc1n(c2=O)Cc2cc3c(NC(=O)OCc4ccc(O[C@@H]5O[C@H](C(=O)O)[C@@H](O)[C@H](O)[C@H]5O)cc4)cccc3nc2-1 | 500 (≈ 725 µM) | 190 | 200 | 2.9 | 110 mg/kg | 150 | 300 | 110 |  |  | IC50 (HT-29 [1]; ht-29): 6.6 nM; Conversion [13]: 98%; Conversion [14]: 45%; IC50 (COLO 205 [4]; colo 205): 8 nM; IC50 [7]: 7.8 nM; Conversion [15]: 92%; Conversion [16]: 92%; IC50 (NCI-H928 [17]): 7.9 nM |
